This is an account of results in ChEMBL document CHEMBL1135816, “6-Aryl-1,4-dihydro-benzo[d][1,3]oxazin- 2-ones: a novel class of potent, selective, and orally active nonsteroidal progesterone receptor antagonists” (J Med Chem, 2002).

Data set [1] concerns the target T1, Progesterone receptor (Homo sapiens, UniProt P06401).
T1 sequence (P06401 whole entry): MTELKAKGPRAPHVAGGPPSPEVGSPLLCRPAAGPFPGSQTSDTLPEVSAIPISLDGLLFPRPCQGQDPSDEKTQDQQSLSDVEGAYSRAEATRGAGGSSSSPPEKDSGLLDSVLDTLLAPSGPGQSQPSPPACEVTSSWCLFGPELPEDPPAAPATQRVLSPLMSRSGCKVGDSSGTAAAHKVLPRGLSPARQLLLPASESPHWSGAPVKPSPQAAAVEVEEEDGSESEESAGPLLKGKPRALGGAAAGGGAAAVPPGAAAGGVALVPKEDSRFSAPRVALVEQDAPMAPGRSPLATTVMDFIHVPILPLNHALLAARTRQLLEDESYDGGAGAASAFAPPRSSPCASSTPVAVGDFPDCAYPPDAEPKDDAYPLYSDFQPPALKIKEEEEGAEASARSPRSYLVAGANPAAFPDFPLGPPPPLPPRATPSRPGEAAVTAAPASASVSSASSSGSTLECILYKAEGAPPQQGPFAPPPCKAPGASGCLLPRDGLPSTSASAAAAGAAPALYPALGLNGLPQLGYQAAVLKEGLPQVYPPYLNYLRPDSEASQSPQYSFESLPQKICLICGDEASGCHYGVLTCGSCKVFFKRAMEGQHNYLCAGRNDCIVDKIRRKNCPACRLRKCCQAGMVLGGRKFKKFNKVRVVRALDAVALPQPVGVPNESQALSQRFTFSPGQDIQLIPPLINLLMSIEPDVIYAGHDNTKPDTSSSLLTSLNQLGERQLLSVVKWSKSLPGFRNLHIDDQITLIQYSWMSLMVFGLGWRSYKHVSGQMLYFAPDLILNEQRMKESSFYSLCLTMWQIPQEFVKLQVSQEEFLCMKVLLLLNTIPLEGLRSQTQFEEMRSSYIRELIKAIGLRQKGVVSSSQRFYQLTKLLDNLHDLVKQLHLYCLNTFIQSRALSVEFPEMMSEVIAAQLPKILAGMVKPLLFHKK
Nature of the data set: Antagonist activity against progesterone receptor (PR) in an alkaline phosphatase assay in the T47D human breast carcinoma cell line. The class given is functional, cell-based.

Data set [2] concerns the target T1, Progesterone receptor. Nature of the data set: Agonist activity against progesterone receptor (PR) in an alkaline phosphatase assay in the T47D human breast carcinoma cell line. Format: functional, cell-based. The method in brief:
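T47D human breast carcinoma cells scored for PR agonism via alkaline phosphatase read-out; EC50 taken as the mean of at least duplicate determinations.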

A short description of data set [3]: Half life in female rats for a dose of 1 mg/kg administered intravenously. Format: ADME, organism-based. Also noted: dose 1 mg/kg, route intravenous. The conditions noted are these: rat, in vivo, iv.
Data set [4] in a line: Area under the curve (AUC) for the compound in female rats for a dose of 1 mg/kg administered intravenously. Also noted: dose 1 mg/kg, route intravenous. To be noted: rat, in vivo, iv. The class given is ADME, organism-based.
Data set [5] can be described thus: Plasma clearance (Cl) for the compound in female rats for a dose of 1 mg/kg administered intravenously. Format: ADME, organism-based. The conditions noted are these: rat, iv, read-out: Clp (converted). Also noted: dose 1 mg/kg, route intravenous.

As usually defined, the IC50 is the concentration that gives 50% inhibition. A low value points to greater potency. For `CC1(C)OC(=O)Nc2ccc(-c3ccc(F)c(Cl)c3)cc21`, at Progesterone receptor [1], the IC50 is 23 nM. That is a double-digit nanomolar value.

At Progesterone receptor [1], `CC1(C)OC(=O)Nc2ccc(-c3coc(C#N)c3)cc21` had an IC50 of 8 nM.

As a reminder, the EC50 is the midpoint of the concentration-response curve. High values mean a less potent agent, low ones a more potent agent. `CC1(C)OC(=O)Nc2ccc(-c3csc(C#N)c3)cc21` displayed an EC50 on Progesterone receptor [2] of 61.1 nM.

By half-life is commonly meant how long it takes for the measured level to halve. A low value points to rapid decline. The AUC is concentration integrated over time. A low value points to less exposure. At Progesterone receptor [2], `CC1(C)OC(=O)Nc2ccc(-c3cc(F)cc(C#N)c3)cc21` came in with an EC50 of 90 nM. This molecule gave a half-life in data set [3] of 7.7 h. Further, the area under the curve (AUC) in data set [4] was 3690 ng·h/mL. In addition, the clearance in data set [5] was 3.67 mL/min/kg.
